Measurements as given in ChEMBL document CHEMBL1145421, “Discovery of novel antitumor antimitotic agents that also reverse tumor resistance” (J Med Chem, 2007).
pIC50: −log10 of the molar value.

Experiments:
[1] = Cytotoxicity against human T24 cells after 48 hrs by SRB binding assay; format: cell-based; conditions: T-24, 48 h
MCF7 [2] = experiment: Cytotoxicity against human MCF7 cells after 48 hrs by SRB binding assay; format: functional, cell-based; conditions: MCF7, 48 h
Procedure, shortened: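 Drug-sensitive MCF-7 cells seeded at ~15% confluency and allowed 24 h recovery. Exposed 48 h to graded concentrations. Survival measured by SRB binding as % decrease versus ethanol-vehicle controls, mean of triplicate wells.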

[3] = Cytotoxicity against Pgp overexpressing human NCI/ADR cells after 48 hrs by SRB binding assay; format: functional, cell-based; conditions: NCI/ADR-RES
Procedure, shortened: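 NCI/ADR (Pgp-overexpressing) cells seeded at ~15% confluency and allowed 24 h to attach. Exposed 48 h to graded concentrations, as solubility allowed, without vinblastine. Survival measured by sulforhodamine B binding as % decrease in SRB binding versus ethanol-vehicle controls, mean of three wells per condition.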

[4] = Cytotoxicity against MRP1 overexpressing human MCF7/VP cells after 48 hrs by SRB binding assay; format: functional, cell-based
Procedure, shortened: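 MCF-7/VP (MRP1-expressing, Pgp-negative) cells seeded at ~15% confluency and allowed 24 h to attach. Exposed 48 h to graded concentrations without vincristine. Survival measured by SRB binding versus ethanol controls.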

MCF7 [5] = experiment: Growth inhibition of Pgp deficient MCF7 cells expressing MRP1; format: functional, cell-based; conditions: Homo sapiens
Procedure, shortened: (§1)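 NCI/ADR (Pgp-overexpressing) or MCF-7/VP (MRP1-expressing, Pgp-negative) cells were seeded at about 15% confluency and allowed to attach for 24 h. They were then exposed for 48 h to varying compound concentrations, limited by solubility, without added vinca drug. Survival was read by sulforhodamine B binding against ethanol solvent controls. Each value is the mean of three equally treated wells.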

[6] = Growth inhibition of NCI/ADR cells expressing Pgp/MRP1; format: functional, cell-based; conditions: Homo sapiens, NCI/ADR-RES; procedure, shortened: as §1
[7] = Growth inhibition of Pgp deficient MCF7/VP cells expressing MRP1; format: functional, cell-based; conditions: Homo sapiens; procedure, shortened: as §1
HL-60 [8] = experiment: Cell cycle arrest in HL60 cells assessed as accumulation in G0/G1 phase at 200 nM; format: functional, Homo sapiens
Procedure, shortened: (§2)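 HL-60 cells exposed 24 or 48 h to drug or ethanol vehicle. Nuclei prepared by detergent-trypsin method: citrate/sucrose/DMSO buffer, trypsin, then trypsin inhibitor plus RNase A, then propidium iodide with spermine, 30 min at 4 °C. Filtered, resuspended, DNA content measured by flow cytometry. Percentages given for G0/G1, S and G2/M. Mean ± SEM.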

HL-60 [9] = experiment: Cell cycle arrest in HL60 cells assessed as accumulation in S phase at 200 nM; format: functional, Homo sapiens; procedure, shortened: as §2
HL-60 [10] = experiment: Cell cycle arrest in HL60 cells assessed as accumulation in […] phase at 200 nM; format: functional, Homo sapiens; procedure, shortened: as §2
HL-60 [11] = experiment: Cell cycle arrest in HL60 cells assessed as accumulation in G0/G1 phase at 600 nM; format: functional, Homo sapiens; procedure, shortened: as §2
HL-60 [12] = experiment: Cell cycle arrest in HL60 cells assessed as accumulation in S phase at 600 nM; format: functional, Homo sapiens; procedure, shortened: as §2
HL-60 [13] = experiment: Cell cycle arrest in HL60 cells assessed as accumulation in […] phase at 600 nM; format: functional, Homo sapiens; procedure, shortened: as §2

For `COc1cccc(CCc2cn(Cc3ccccc3)c3nc(N)nc(C)c23)c1`, the pIC50 [1] was 4.60, the pIC50 (MCF7 [2]) was 5.10 and the pIC50 [3] was 5.24. The pIC50 [4] was 4.66.

`Cc1nc(N)nc2c1c(CCc1ccccc1)cn2Cc1ccccc1` gave a pIC50 [1] of 4.90, a pIC50 (MCF7 [2]) of 4.97 and a pIC50 [3] of 4.74. The pIC50 [4] was 4.74.

`CC(=O)O[C@H]1C(=O)[C@@]2(C)[C@H]([C@H](OC(=O)c3ccccc3)[C@]3(O)C[C@H](OC(=O)[C@H](O)[C@@H](NC(=O)c4ccccc4)c4ccccc4)C(C)=C1C3(C)C)[C@]1(OC(C)=O)CO[C@@H]1C[C@@H]2O` [PACLITAXEL] gave a pIC50 (MCF7 [5]) of 8.60, a pIC50 [6] of 5.57 and a pIC50 [7] of 8.55. For the same compound, the Activity (HL-60 [8]) was 67.3%, the Activity (HL-60 [9]) was 22.2% and the Activity (HL-60 [10]) was 10.5%.

Compound `COc1cc2c(c(OC)c1OC)-c1ccc(OC)c(=O)cc1[C@@H](NC(C)=O)CC2` [COLCHICINE] has an Activity (HL-60 [11]) of 84.1%, an Activity (HL-60 [12]) of 4% and an Activity (HL-60 [13]) of 11.9%.
